Assay results reported in ChEMBL document CHEMBL1142960, “Synthesis and structure-activity relationships for 2,4-dinitrobenzamide-5-mustards as prodrugs for the Escherichia coli nfsB nitroreductase in gene therapy” (J Med Chem, 2007).
In brackets after ≈: the same amount, converted by molar mass.

How the values were obtained:
[1] = Antiproliferative activity against human wild type Skov3 NTR-ve cells after 18 hrs; format: functional, cell-based
EMT6 [2] = assay: Antiproliferative activity against mouse EMT6 NTRpuro cells after 18 hrs; format: functional, cell-based; settings: EMT6, 18 h
[3] = Solubility in alpha MEM; format: physicochemical
Outline: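 Solubility (mM) in α-MEM with 5% fetal calf serum at ambient temperature, measured by HPLC.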

V79 [4] = assay: Clonogenic survival of 97% V79 NTRoua cells in co-cultures with 3% V79 NTRpuro cells after 5 hrs by MCL assay; format: functional, Cricetulus griseus
Outline: (§1)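 Multicellular layer cocultures of 3% V79-NTRpuro activators and 97% V79oua NTR-ve targets (ouabain-resistant), exposed to prodrug for 5 h. MCLs were then trypsin-dissociated and plated in ouabain or puromycin selective media for clonogenic survival. C10 (10% survival) interpolated for activators and targets; AC/TC ratio derived. Mean with SEM or range over independent experiments.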

V79 [5] = assay: Selectivity ratio of IC50 for V79 NTR-ve cells to IC50 for V79 NTRpuro cells; format: functional, Cricetulus griseus
[6] = Selectivity ratio of IC50 for Skov3 NTR-ve cells to IC50 for Skov3 NTRneo cells; format: functional, Homo sapiens
WiDr [7] = assay: Selectivity ratio of IC50 for WiDr NTR-ve cells to IC50 for WiDr NTRneo cells; format: functional, Homo sapiens
[8] = Partition coefficient at pH 7.4 by shake-flask method; format: physicochemical; settings: octanol/water
Outline: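 Octanol-water partition coefficient by shake-flask at pH 7.4, reported with SEM.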

V79 [9] = assay: Antiproliferative activity against chinese hamster wild-type V79 NTR-ve cells after 18 hrs; format: functional, cell-based; settings: Cricetulus griseus, V79, 18 h
EMT6 [10] = assay: Selectivity ratio of IC50 for EMT6 NTR-ve cells to IC50 forEMT6 NTRpuro cells; format: functional, Mus musculus
[11] = Antiproliferative activity against human Skov3 NTRneo cells after 18 hrs; format: functional, cell-based; settings: SK-OV-3, 18 h
EMT6 [12] = assay: Antiproliferative activity against mouse wild type EMT6 NTR-ve cells after 18 hrs; format: functional, cell-based; settings: EMT6, 18 h
[13] = Stability in alpha MEM at 37 degC after 24 hrs; format: physicochemical; settings: read-out: Stability
Outline: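 Percent parent compound remaining, by HPLC, after holding in α-MEM with 5% fetal calf serum at 37 °C for 24 h.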

WiDr [14] = assay: Antiproliferative activity against human WiDr NTRneo cells after 18 hrs; format: functional, cell-based
V79 [15] = assay: Antiproliferative activity against chinese hamster V79 NTRpuro cells after 18 hrs; format: functional, cell-based; settings: Cricetulus griseus, V79, 18 h
WiDr [16] = assay: Antiproliferative activity against human wild type WiDr NTR-ve cells after 18 hrs; format: functional, cell-based
V79 [17] = assay: Clonogenic survival of 3% V79 NTRpuro cells in co-cultures with 97% V79 NTRoua after 5 hrs by MCL assay; format: functional, Cricetulus griseus; outline: as §1
V79 [18] = assay: Clonogenic survival of V79 NTRoua cells after 5 hrs by MCL assay; format: functional, Cricetulus griseus
WiDr [19] = assay: Antitumor activity against human 100% WiDr NTRneo tumor cells injected in CD1 nude mouse assessed as growth delay at 200 umol/kg, ip in DMA/PEG; format: functional
Outline: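 WiDr-NTRneo tumours (100% NTR+ve, or 1:9 NTR+ve:NTR-ve mixtures) in CD-1 nude mice, given a single i.p. dose at MTD. Read-out is median growth delay to 15 mm mean diameter, plus tumours not palpable 100 days after treatment. Aziridine given at 200 µmol/kg as positive control in every experiment.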

EMT6 [20] = assay: Antitumor activity against mixed mouse EMT6/EMT6 NTRpuro cells injected in CD1 nude mouse assessed as cell kill at 200 umol/kg, ip in DMA/PEG after 18 hrs; format: functional
[21] = Toxicity in ip dosed CD1 nude mouse in DMA/PEG; format: organism-based; settings: in vivo
Outline: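 Maximum tolerated dose (MTD) determined in CD-1 nude mice after a single i.p. injection of prodrug, given in the vehicle named in each line.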

Structure (SMILES) | IC50 [1] [µM] | IC50 (EMT6 [2]) [µM] | solubility [3] [µM] | Activity (V79 [4]) [µM] | Ratio IC50 (V79 [5]) | Ratio IC50 [6] | Ratio IC50 (WiDr [7]) | logD [8] | IC50 (V79 [9]) [µM] | Ratio IC50 (EMT6 [10]) | IC50 [11] [µM] | IC50 (EMT6 [12]) [µM] | remaining at 24 h [13] [%] | IC50 (WiDr [14]) [µM] | IC50 (V79 [15]) [µM] | IC50 (WiDr [16]) [µM] | Activity (V79 [17]) [µM] | Activity (V79 [18]) [µM] | further results
NC(=O)c1cc(N(CCOS(N)(=O)=O)CCOS(N)(=O)=O)c([N+](=O)[O-])cc1[N+](=O)[O-] | 868 | 1.6 | 1800 (≈ 850 µg/mL) | 800 | 788 | 265 | 227 | -0.95 | 650 | 491 | 3.9 | 770 | 95 | 1.9 | 0.87 | 437 | 9.5 | >1800 | 
CS(=O)(=O)c1cc([N+](=O)[O-])c(N(CCCl)CCCl)cc1C(=O)NCC(O)CO (stereo unspecified) | 2320 | 189 | 16000 (≈ 7330 µg/mL) |  | 2.3 | 3.3 | 2 |  | 843 | 6.4 | 745 | 1200 | 106 | 994 | 427 | 1980 |  |  | 
O=C(NCCO)c1cc(N(CCI)CCI)c([N+](=O)[O-])cc1[N+](=O)[O-] |  |  | 400 (≈ 231 µg/mL) | 10 |  |  | 31.7 |  |  |  |  |  | 23 | 0.882 |  | 28 | 5.5 | 122 | 
CS(=O)(=O)OCCN(CCBr)c1cc(C(=O)NCCO)c([N+](=O)[O-])cc1[N+](=O)[O-] | 286 | 0.2 | 1700 (≈ 849 µg/mL) |  | 620 | 467 | 250 | 0.46 | 633 | 1330 | 0.61 | 219 | 70 | 0.78 | 1 | 194 |  |  | 
NC(=O)c1cc(N(CCI)CCI)c([N+](=O)[O-])cc1[N+](=O)[O-] | 30 | 0.08 | 40 (≈ 21.4 µg/mL) | 2 | 54 | 71 | 50 | 2.41 | 11 | 332 | 0.43 | 25 | 69 | 0.3 | 0.2 | 15 | 1.65 | >20 | Activity (WiDr [19]): 8 days; LCK (EMT6 [20]): 1.48; MTD [21]: 200 µmol/kg
CS(=O)(=O)c1cc([N+](=O)[O-])c(C(N)=O)cc1N(CCCl)CCCl | 980 | 3.9 | 330 (≈ 127 µg/mL) | >300 | 73 | 65 | 15 |  | 767 | 101 | 15 | 388 |  | 26 | 9.5 | 350 | 160 | >1000 | 
CS(=O)(=O)OCCN(CCOS(C)(=O)=O)c1cc(C(=O)NCC(O)CO)c([N+](=O)[O-])cc1[N+](=O)[O-] (stereo unspecified) | 379 | 8 | 9000 (≈ 4900 µg/mL) |  | 13 | 43 | 17 |  | 237 | 31 | 10 | 251 | 54 | 23 | 16 | 347 |  |  | 
O=C(NCCO)c1cc(N(CCBr)CCBr)c([N+](=O)[O-])cc1[N+](=O)[O-] | 81 | 0.08 | 320 (≈ 155 µg/mL) | 17 | 203 | 270 | 182 | 1.69 | 80 | 871 | 0.3 | 70 | 76 | 0.34 | 0.43 | 61 | 5.2 | 150 | 
CS(=O)(=O)OCCN(CCBr)c1cc(C(=O)NO)c([N+](=O)[O-])cc1[N+](=O)[O-] | 146 | 0.41 | 1500 (≈ 707 µg/mL) |  | 112 | 115 | 100 |  | 97 | 156 | 1.44 | 63 | 48 | 1.16 | 0.9 | 113 |  |  | 
O=C(NCCn1ccnc1)c1cc(N(CCCl)CCCl)c([N+](=O)[O-])cc1[N+](=O)[O-] | 438 | 2.6 | 500 (≈ 223 µg/mL) |  | 6.6 | 140 | 18 |  | 273 | 52 | 4.1 | 178 | 94 | 11 | 46 | 163 |  |  | 
O=C(NCCCn1ccnc1)c1cc(N(CCCl)CCCl)c([N+](=O)[O-])cc1[N+](=O)[O-] | 474 | 45 | 19000 (≈ 8730 µg/mL) |  | 7.4 | 26 | 2.9 |  | 174 | 41 | 18 | 187 | 70 | 37 | 32 | 106 |  |  | 
